Activity calls are given as the source filed them. The rule behind the calls is not given here.
Legend:
[1] = target: T1, Inhibitor of nuclear factor kappa-B kinase subunit beta (Homo sapiens) (UniProt O14920); test: Inhibition of IKKbeta in human SK-N-AS cells expressing red fluorescent protein fused NFkappaB/p65 (unknown origin) assessed as reduction in TNFalpha-induced NFkappaB/p65 nuclear translocation at 50 uM pre-incubated for 30 mins by flow cytometric analysis; type: cell-based
T1 sequence (whole entry): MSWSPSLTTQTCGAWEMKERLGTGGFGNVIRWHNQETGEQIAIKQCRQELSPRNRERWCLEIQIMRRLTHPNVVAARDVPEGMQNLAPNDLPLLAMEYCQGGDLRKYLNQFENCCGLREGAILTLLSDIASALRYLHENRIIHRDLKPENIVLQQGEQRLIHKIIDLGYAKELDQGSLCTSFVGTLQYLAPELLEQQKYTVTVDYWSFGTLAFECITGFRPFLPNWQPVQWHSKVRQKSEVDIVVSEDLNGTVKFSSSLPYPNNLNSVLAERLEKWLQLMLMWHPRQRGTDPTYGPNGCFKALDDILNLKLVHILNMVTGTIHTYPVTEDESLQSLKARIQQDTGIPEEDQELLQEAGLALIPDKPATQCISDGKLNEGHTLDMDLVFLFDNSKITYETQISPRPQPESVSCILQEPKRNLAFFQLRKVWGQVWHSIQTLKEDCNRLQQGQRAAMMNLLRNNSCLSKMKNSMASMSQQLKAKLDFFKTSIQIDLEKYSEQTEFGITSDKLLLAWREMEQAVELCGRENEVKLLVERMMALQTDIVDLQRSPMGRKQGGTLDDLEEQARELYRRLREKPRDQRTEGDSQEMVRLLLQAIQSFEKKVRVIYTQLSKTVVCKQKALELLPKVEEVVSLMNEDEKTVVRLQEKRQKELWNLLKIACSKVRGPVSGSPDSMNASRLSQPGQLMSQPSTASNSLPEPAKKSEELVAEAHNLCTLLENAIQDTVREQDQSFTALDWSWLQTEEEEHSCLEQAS

[2] = target: T2, Inhibitor of nuclear factor kappa-B kinase subunit alpha (Homo sapiens) (UniProt O15111); test: Inhibition of human IKKalpha using LDDRHDSGLDSMKDEEY as substrate at 100 uM after 40 mins in presence of [gamma-33P-ATP] by scintillation counting analysis
T2 sequence (whole entry): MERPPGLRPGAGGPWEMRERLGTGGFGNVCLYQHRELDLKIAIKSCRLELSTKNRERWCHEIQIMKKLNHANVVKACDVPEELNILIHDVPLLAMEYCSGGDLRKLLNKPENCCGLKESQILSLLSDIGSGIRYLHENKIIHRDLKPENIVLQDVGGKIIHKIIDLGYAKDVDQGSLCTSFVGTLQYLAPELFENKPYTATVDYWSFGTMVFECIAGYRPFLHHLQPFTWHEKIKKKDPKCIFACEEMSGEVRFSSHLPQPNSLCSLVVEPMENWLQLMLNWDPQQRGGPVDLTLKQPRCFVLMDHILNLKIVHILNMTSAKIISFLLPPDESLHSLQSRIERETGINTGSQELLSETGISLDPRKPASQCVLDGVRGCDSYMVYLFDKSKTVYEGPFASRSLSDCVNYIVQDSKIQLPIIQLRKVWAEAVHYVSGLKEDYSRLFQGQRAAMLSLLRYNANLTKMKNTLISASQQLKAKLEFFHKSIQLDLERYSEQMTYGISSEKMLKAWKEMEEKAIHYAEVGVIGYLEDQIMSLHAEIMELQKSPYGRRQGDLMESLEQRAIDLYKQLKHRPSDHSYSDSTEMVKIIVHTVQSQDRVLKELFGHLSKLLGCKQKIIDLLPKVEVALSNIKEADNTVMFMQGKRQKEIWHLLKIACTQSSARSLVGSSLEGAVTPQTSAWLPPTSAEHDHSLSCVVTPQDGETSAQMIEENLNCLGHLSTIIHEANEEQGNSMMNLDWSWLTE
Method in brief: (§1)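 Radiometric [γ-33P]ATP assay (specific activity approx. 500 cpm/pmol) run by an outsourced service. Compound was added first from a 50x stock in DMSO, giving 2% DMSO final. Positive controls contained DMSO only; blanks used a reference inhibitor to set 0% activity. Reactions were started with MgATP mix, run 40 min at room temperature, and stopped with 3% phosphoric acid. They were spotted on P30 filtermat, washed in 75 mM phosphoric acid and methanol, and scintillation counted.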

[3] = target: T3, Inhibitor of nuclear factor kappa-B kinase subunit epsilon (Homo sapiens) (UniProt Q14164); test: Inhibition of human activated IKKepsilon using casein as substrate at 100 uM after 40 mins in presence of [gamma-33P-ATP] by scintillation counting analysis; method in brief: as §1
T3 sequence (whole entry): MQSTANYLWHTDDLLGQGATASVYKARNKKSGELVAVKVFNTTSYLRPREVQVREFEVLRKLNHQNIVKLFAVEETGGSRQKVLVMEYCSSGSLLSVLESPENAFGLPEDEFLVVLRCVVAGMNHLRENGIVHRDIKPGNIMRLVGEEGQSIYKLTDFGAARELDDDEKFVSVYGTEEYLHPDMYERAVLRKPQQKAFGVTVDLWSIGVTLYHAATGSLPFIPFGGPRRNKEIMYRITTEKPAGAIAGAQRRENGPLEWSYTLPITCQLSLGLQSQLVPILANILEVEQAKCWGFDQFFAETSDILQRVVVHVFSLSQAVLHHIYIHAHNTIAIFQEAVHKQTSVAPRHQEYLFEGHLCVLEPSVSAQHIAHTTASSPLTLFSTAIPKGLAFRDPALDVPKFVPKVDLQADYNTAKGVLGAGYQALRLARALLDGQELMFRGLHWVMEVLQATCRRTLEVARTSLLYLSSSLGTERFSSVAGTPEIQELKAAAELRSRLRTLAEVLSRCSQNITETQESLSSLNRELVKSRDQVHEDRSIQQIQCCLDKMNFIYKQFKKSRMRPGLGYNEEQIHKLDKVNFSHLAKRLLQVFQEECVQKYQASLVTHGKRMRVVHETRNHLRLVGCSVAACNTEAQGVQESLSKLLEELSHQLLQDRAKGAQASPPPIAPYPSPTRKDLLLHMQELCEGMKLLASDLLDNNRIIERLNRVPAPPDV

[4] = target: Tyrosine-protein kinase Lck (Homo sapiens) (UniProt P06239); test: Inhibition of human Lck using KVEKIGEGTYGVVYK (Cdc2 peptide) as substrate at 100 uM after 40 mins in presence of [gamma-33P-ATP] by scintillation counting analysis; method in brief: as §1
Sequence of Tyrosine-protein kinase Lck (Homo sapiens) (P06239 2-509 limits assumed): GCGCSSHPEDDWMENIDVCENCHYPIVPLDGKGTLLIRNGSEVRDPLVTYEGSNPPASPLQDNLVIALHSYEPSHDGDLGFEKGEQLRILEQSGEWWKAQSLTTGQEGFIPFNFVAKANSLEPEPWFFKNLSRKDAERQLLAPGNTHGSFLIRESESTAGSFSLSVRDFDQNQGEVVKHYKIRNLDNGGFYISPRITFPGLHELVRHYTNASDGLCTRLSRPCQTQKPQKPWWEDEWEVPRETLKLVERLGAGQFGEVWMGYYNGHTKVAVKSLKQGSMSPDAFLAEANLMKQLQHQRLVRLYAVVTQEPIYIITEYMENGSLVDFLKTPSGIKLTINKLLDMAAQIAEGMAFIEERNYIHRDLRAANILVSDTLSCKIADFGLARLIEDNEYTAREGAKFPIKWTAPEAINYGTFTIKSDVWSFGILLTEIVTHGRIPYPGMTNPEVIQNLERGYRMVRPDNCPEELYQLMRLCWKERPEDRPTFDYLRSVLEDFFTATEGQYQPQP

[5] = target: Protein kinase C delta type (Homo sapiens) (UniProt Q05655); test: Inhibition of human PKCdelta using ERMRPRKRQGSVRRRV as substrate at 100 uM after 40 mins in presence of [gamma-33P-ATP] by scintillation counting analysis; method in brief: as §1
Sequence of Protein kinase C delta type (Homo sapiens) (Q05655 whole entry, looked up): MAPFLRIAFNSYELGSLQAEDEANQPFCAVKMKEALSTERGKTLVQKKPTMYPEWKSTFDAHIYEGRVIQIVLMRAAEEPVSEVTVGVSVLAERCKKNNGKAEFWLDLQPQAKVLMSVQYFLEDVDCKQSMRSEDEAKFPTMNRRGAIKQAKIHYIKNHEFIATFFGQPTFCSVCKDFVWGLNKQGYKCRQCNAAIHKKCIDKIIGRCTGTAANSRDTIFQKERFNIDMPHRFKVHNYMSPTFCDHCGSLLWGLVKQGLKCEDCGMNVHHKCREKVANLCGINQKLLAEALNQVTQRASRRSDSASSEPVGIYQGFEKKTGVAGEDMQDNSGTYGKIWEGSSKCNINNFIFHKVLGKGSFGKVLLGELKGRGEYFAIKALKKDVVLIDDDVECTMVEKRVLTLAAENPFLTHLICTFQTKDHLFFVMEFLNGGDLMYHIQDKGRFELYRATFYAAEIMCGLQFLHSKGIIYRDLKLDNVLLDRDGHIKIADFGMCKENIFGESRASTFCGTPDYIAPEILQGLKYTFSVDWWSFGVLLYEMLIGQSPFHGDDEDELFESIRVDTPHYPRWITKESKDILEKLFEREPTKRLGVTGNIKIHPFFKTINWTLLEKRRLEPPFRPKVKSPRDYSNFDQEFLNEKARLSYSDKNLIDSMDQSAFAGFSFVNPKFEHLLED

CCOc1c(S(=O)(=O)NC2CC(C)(C)NC(C)(C)C2)ccc(Cl)c1Cl
inhibition [1]: Active
inhibition [2]: inactive
inhibition [3]: inactive
inhibition [4]: inactive
inhibition [5]: inactive

Reference: ChEMBL document CHEMBL4257486, “A novel allosteric inhibitor that prevents IKKβ activation” (Medchemcomm, 2018)
